An excerpt weighted towards active compounds, which were near 2.9% of everything screened.
Runt-SMMHC FRET: inhibitors of RUNX1 Runt–CBFb-SMMHC binding, primary screen, biochemical, FRET, Cerulean-Runt, Venus-CBFb-SMMHC, uHTS. actives 0.74% (n = 220,000). inhibition, % at 20 µM. Runt-related transcription factor 1 (Homo sapiens) + Core-binding factor subunit beta …. Cerulean-Runt/Venus-CBFb-SMMHC FRET ratio 530/480, 1 h;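 active = mean inhibition across duplicate retests at 20 µM reaching about 50%, limit read from the data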;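 note: 0% = DMSO wells and 100% = wells with excess untagged CBFb-SMMHC; inhibitors lower the FRET ratio by blocking Runt binding to CBFb-SMMHC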
Target sequence (Q01196 whole entry, looked up): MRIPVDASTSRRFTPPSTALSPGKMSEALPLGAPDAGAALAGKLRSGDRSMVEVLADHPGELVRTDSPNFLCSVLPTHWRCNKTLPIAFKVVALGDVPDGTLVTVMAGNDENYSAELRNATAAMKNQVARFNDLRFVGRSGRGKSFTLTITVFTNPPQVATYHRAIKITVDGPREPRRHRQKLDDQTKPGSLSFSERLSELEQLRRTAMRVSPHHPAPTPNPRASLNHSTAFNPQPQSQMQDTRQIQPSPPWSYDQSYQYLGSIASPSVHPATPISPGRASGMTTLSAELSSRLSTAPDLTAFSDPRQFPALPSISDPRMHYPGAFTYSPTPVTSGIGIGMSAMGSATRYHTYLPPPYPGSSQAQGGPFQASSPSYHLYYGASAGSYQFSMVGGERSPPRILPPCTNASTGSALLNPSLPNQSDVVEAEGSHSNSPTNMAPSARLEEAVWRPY
Target sequence (Q13951 whole entry, looked up): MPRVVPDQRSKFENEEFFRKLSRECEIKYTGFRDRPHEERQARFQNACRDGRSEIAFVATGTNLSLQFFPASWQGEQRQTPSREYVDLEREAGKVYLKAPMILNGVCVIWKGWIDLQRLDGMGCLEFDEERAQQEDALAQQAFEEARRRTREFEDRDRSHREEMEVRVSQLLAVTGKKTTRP
RanGTP-Impb inh: inhibitors of RanGTP-importin-beta interaction, primary screen, biochemical, FRET, CFP-Ran, YFP-importin-beta, homogeneous | Ran GTPase (GTP-bound) - importin-beta complex | cell-free CFP-Ran/YFP-importin-beta FRET ratio | inhibition, % (test concentration not listed) | actives 1.1% (n = 300,000) | AID 2216, 2009;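 active = more than half of the replicate wells show a fall in the fluorescence ratio signal beyond about 16%, limit read from the data, passing the limit was not always enough; inconclusive = exactly half of the replicate wells pass the set limit; inactive = fewer than half of replicates pass the limit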;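 note: 0% = DMSO wells and 100% = Ran loaded with GDP instead of GTP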
Runt-CBFb FRET: inhibitors of RUNX1 Runt–CBFb binding, primary screen, biochemical, FRET, Cerulean-Runt, Venus-CBFb, uHTS; inhibition, % at 20 µM; actives 0.46% (n = 220,000); Runt-related transcription factor 1 (Homo sapiens) + Core-binding factor subunit beta …; AID 1496, 2009; Cerulean-Runt/Venus-CBFb FRET ratio 530/480, 1 h;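 active = inhibition over about 50% at 20 µM in the single-dose screen, limit read from the data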;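 note: 0% = DMSO wells and 100% = excess unlabeled CBFb competitor control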
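test system = Cerulean-tagged RUNX1 Runt domain (FRET donor) fusion protein | reagent = Venus-CBFb binding partner, 100 nM | incubation = protein complex preformed 1 h, compound exposure 1 h, room temperature, dark | detection = FRET fluorescence | read-out basis = loss of energy transfer signal | controls = 5 µM unlabeled CBFb as full-inhibition high control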
proKLK7 act: proKLK7 zymogen activators, primary screen, biochemical, fluorescence intensity. purified proKLK7, EDANS-DABCYL substrate fluorescence; 100% is mature enzyme control, 0% vehicle. activation, % at 7 µM. actives 0.9% (n = 370,000);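 active = activation above the mean of all tested compounds plus 3 SD, computed per campaign excluding outliers beyond control limits, cut at about 13% in these data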
AI-2 QS modul: Vibrio harveyi AI-2 quorum sensing modulators, primary screen, JMH597 strain, luminescence/OD600 ratio | Vibrio harveyi JMH597 AI-2 luminescence/OD600 ratio, 9 h; hits give low values; strain lacks LuxN and CqsS sensors; 0 = neutral-control median | activity change, % at 7.5 µM | actives 0.4% (n = 300,000); in the data active = activity change below about -75%, passing the limit was not always enough; inconclusive = no clear call, values can overlap the other calls;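 note: luminescence divided by OD600 gain over 9 h not by final OD600 alone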
Wee1 degr inh: Wee1 degradation inhibitors, primary screen, cell-based, HeLa, Wee1K328M-luciferase, luminescence | Wee1-like protein kinase (Homo sapiens), P30291 | AID 1321, 2008 | reporter increase, % at 5 µM | HeLa Luc-Wee1K328M stability; 100% = proteasome inhibitor MG132 effect | actives 1.2% (n = 220,000);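 active = activation above the mean of all tested compounds plus 3 SD, set per screening run, cut at about 8.8% in these data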;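 note: cells exposed to compound for 20 h before luminescence read; 0% = DMSO alone and 100% = MG132 at 30 µM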
KLK7 act conf: proKLK7 zymogen activators, confirmation, biochemical, fluorescence intensity, triplicate; shares compounds with proKLK7 act; purified proKLK7, EDANS-DABCYL substrate fluorescence; scaled: vehicle 0, mature enzyme 100; activation, % at 7 µM; actives 68% (n = 3,200); AID 686949, 2013;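 active = activation, as change over the incubation, above the mean of all tested compounds plus 3 SD, cut at about 13% in these data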
EDANS-DABCYL int: EDANS-DABCYL substrate optical interference, artefact control for kallikrein-7 zymogen activator project, biochemical, fluorescence intensity, high throughput | actives 80% (n = 3,200) | shares compounds with proKLK7 act | activation, % at 7 µM | no enzyme, 4 h; solvent 0%, active enzyme control 100%;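 active = activation above the all-compound mean plus 3 SD, ignoring values outside control-based bounds, cut at about 4.8% in these data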;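 note: value is the 4 h activation minus the activation read at time zero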
K7 EDANS ctr: counter-screen for kallikrein-7 activators: EDANS-DABCYL interference, dose response | shares compounds with proKLK7 act | EDANS-DABCYL peptide fluorescence interference, no enzyme | EC50, µM | actives 20% (n = 250) | AID 720493;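 active = compounds that raise the fluorescence signal in this interference counterscreen, with EC50 at or below 10 µM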;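 note: intact quenched peptide substrate alone read at 355 nm excitation and 520 nm emission; signal is fluorescence gain from T0 to T4 after four hours at room temperature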
Numbers without * were called inactive; i = inactive; u = inconclusive; x = not tested or not shown.

SMILES	Runt-SMMHC FRET	RanGTP-Impb inh	Runt-CBFb FRET	proKLK7 act	AI-2 QS modul	Wee1 degr inh	KLK7 act conf	EDANS-DABCYL int	others
CCCNc1nc2nc3ccccn3c(=O)c2cc1C(=O)NCCN1CCOCC1	x	131*	x	26*	21	x	21*	20*
Cc1ccc(NC(=O)C(c2ccccc2)c2ccccc2)c(O)c1	x	5	x	0	-6	x	x	x
CCOc1ccc2nc(S(=O)(=O)NC(=O)C3(C)CCN3C(=O)c3cccc(F)c3)sc2c1 (configuration not stated)	x	x	x	0	x	x	x	x
COc1ccc(-c2csc(-c3ccc(C(=O)O)cc3)n2)cc1	-2	0	-1	22*	27	10*	35*	53*
COc1ccc(C2NC(=S)NC3=C2CCc2cc(OC)ccc23)cc1 (configuration not stated)	1	-5	x	0	27	-1	x	x
CCOc1ccc(CNCc2ccccc2Cl)cc1	0	4	0	0	10	-3	x	x
C/C(=N\Nc1ccc([N+](=O)[O-])cc1[N+](=O)[O-])c1cc2c(ccc3ccccc32)oc1=O	14	10	7	x	14	-1	x	x
O=C(Nc1nc2ncccn2c1-c1ccc(F)c(F)c1)C1CC1	x	x	x	18*	x	x	20*	24*
CCOC(=O)C1CCN(C(=O)C2CCN(S(=O)(=O)c3ccc4ccccc4c3)CC2)CC1	x	-1	x	1	18	x	x	x
Cc1ccc2nc(NC(=O)COC(=O)c3ccc(Br)o3)sc2c1	4	x	8	0	x	5	x	x
Nc1nccnc1C(=O)OCC(=O)Nc1ccc2[nH]c(=O)[nH]c2c1	x	3	x	27*	31	x	53*	48*
COc1cccc(-c2cnc3cccnn23)c1	x	x	x	46*	x	x	39*	45*
Nc1c(Cl)cc(Cl)cc1C(=O)OCC(=O)NC1CC1	1	10	4	22*	-3	0	36*	33*
CN(C)CCNc1oc(/C=C/c2ccccc2)nc1C#N	0	-5	2	98*	-11	0	66*	69*
CCN(CC)C(=O)CC[C@H]1CC[C@]2(CCCN(C(=O)c3cccnc3)C2)O1	x	x	x	0	x	x	x	x
CC(=O)c1cccc(NC(=O)CSc2n[nH]c(=O)n2C2CC2)c1	x	x	x	52*	x	x	-1	1
N=c1c(C(=O)NCc2ccco2)cc2c(=O)n3ccccc3nc2n1CCc1ccccc1	38	130*	12	16*	22	0	11	2
N=C1/C(=C\c2coc3ccccc3c2=O)C(=O)N=C2SC(c3ccncc3)=NN12	-104	-62	-57	43*	70	-2	47*	39*	K7 EDANS ctr=i
